Screening data as filed in PubChem BioAssay.
Rows were chosen to be rich in hits. Some 1.4% of all compounds tested hit in one or more screens of this group.
MT1-MMP act inh: blocks activation of human MT1-MMP; P50281; HT1080 RFP-PRO-GFP cells, GFP/RFP ratio fluorescence, overnight; percent of plate control window, DMSO zero; GFP/RFP ratio change, % at 20 µM; 360,000 tested, 0.061% active;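 active means GFP/RFP ratio change of at least 30% with cell ATP level not reduced by more than half and red fluorescence within 50% of control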
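Read-out: GFP/RFP fluorescence ratio; Test system: RFP-PRO-GFP reporter HT1080 cells; Compound dosing: single-point 20 µM compound, 1% DMSO; Times: overnight compound exposure at 37 °C.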
CendR NRP1 mod: NRP-1/CendR interaction modulation. inhibition, % at 25 µM. 360,000 tested, 0.85% active. FAM-RPARPAR peptide binding to NRP-1, fluorescence polarization. AID 602438. O14786;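 active means inhibition or corrected inhibition above about 18%, plus a signal ratio from 0.5 to 1.5, limit read from the data, passing the limit was not always enough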
Target sequence (O14786 whole entry, looked up): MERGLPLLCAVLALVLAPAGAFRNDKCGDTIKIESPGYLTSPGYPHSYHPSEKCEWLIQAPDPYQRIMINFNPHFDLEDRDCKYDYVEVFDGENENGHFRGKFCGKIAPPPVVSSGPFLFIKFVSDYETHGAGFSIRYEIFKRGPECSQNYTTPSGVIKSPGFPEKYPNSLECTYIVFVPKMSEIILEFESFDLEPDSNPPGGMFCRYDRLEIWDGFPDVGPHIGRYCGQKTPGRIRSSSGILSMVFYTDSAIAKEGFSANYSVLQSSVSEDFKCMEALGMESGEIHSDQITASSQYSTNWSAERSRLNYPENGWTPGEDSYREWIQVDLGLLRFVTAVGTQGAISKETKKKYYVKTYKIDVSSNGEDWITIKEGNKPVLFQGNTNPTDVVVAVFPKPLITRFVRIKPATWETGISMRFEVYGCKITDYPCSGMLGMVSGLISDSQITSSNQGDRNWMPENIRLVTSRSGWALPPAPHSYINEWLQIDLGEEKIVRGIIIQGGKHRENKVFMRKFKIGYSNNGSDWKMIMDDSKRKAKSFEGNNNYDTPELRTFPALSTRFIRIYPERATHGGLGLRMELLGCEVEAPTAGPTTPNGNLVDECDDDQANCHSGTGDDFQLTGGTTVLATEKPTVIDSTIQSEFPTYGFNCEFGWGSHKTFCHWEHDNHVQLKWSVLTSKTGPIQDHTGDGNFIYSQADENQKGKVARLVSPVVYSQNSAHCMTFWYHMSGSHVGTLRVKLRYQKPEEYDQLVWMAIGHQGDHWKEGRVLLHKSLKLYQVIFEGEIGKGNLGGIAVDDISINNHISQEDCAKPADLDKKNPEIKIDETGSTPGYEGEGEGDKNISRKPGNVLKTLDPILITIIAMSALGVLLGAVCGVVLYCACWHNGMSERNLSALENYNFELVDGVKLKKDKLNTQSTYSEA
iPSC survival up: hiPSC single-cell survival enhancement | ATPlite luminescence; 100% = ROCK inhibitor wells, 0% = DMSO | 360,000 tested, 0.044% active | survival enhancement, % at 20 µM | AID 602274; in the data active means survival enhancement above about 18%;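 further: cells exposed to compounds for 16 hours before the ATP read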
SKN-1 inh: C. elegans SKN-1 inhibition; AID 624304; C. elegans VP596 Pgst-4::GFP/RFP ratio, acrylamide-induced, 24 h; inhibition, % at 21.8 µM; 360,000 tested, 0.49% active;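 active means interference check ratio from 0.5 to 1.5 plus GFP to RFP signal ratio inhibition reaching or exceeding a fixed threshold, cut at about 30% in these data, passing the limit was not always enough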
Numbers stand for hits; – = inactive; ! = not confirmed by another sample.

SMILES	MT1-MMP act inh	CendR NRP1 mod	iPSC survival up	SKN-1 inh
CCNC(=O)CC1C(=O)N(c2ccc(C)cc2)C(=O)N1Cc1ccccn1 (stereo not drawn)	–	–	–	–
O=C1NC[C@H](CCCCN2C[C@H](Cc3ccc(O)cc3)N(Cc3ccccc3)C(=O)C2=O)N(CCc2ccccc2)C1=O	–	–	–	–
Cc1ccc(NS(=O)(=O)c2ccc(C(=O)NCc3cccnc3)cc2)cc1	–	21	–	–
Cc1c(C(=O)N2CCCCC2)oc2ccc(Br)cc12	–	–	–	–
O=S(=O)(Nc1nnc(C(F)(F)F)s1)c1ccc(Cl)cc1	–	–	–	–
O=C(Nc1ccccc1Br)C1CC(=O)N(c2ccc3c4c(cccc24)CC3)C1 (stereo not drawn)	–	38	–	–
O=C(CCC1COc2ccccc2O1)NCc1ccccc1 (stereo not drawn)	–	–	–	–
C/C(=N\NC(=O)c1cccs1)c1ccc(C(=O)O)s1	–	–	–	–
CC1CCN(CC(=O)Nc2ccccc2-c2ccccc2)CC1	–	36	–	–
CCCCn1c(-c2cccc(F)c2)nc2c1c(=O)[nH]c(=O)n2CC(C)C	–	–	–	–
C/C(=N\NC(=O)c1cc(O)ccc1O)c1cccc(NC(=O)c2cccc(Cl)c2)c1	–	23	–	–
c1ccc(-c2csc(Nc3ccc4c(c3)OCO4)n2)cc1	–	24	–	–
CC(=O)Nc1cccc2c1Cc1ccccc1-2	–	–	–	–
CC(C)(C)c1ccc(NC(=O)CSc2n[nH]c(=O)n2-c2cccnc2)cc1	–	–	–	–
COc1ccc(/C(N)=N/OC(=O)c2cccc([N+](=O)[O-])c2C)cc1OC	–	–	–	–
CCOC(=O)N1CCN(C(=O)COC(=O)c2oc3ccc(OC)cc3c2C)CC1	–	23	–	–
C/C(=N\N=c1/sc2ccccc2n1C)c1ccccn1	–	26	–	36
CCC(=O)c1ccc(OCC(O)CN2CCN(S(=O)(=O)N3CCCCC3)CC2)cc1 (stereo not drawn)	–	–	–	35
O=C(Nc1ccc2nc(-c3ccccc3)[nH]c2c1)c1cccs1	–	–	–	39
NC(=O)C1CCN(C(=O)C2CCC(=O)N(C3CCCCCC3)C2)CC1 (stereo not drawn)	–	–	–	–
CCN(CCn1cccn1)C(=O)CCc1nnc(Cc2c[nH]c3ccccc23)o1	–	21	–	–
COc1ccc(-c2nc(-c3cccs3)no2)cc1	–	–	–	38.2
COc1ccc(-n2nc(C(=O)NCC(=O)NC3CCCCC3)c3ccccc3c2=O)c(OC)c1	–	–	–	–
CCCNC(=O)NC(=O)COC(=O)c1oc2ccc(OCC)cc2c1C	–	–	–	–
COc1cc(OC)cc(C(=O)NCC(=O)OCC(=O)NC2CCCc3ccccc32)c1 (stereo not drawn)	–	–	–	–
SMILES	MT1-MMP act inh	CendR NRP1 mod	iPSC survival up	SKN-1 inh
COc1cc(C2Nc3cccc4cccc(c34)N2)ccc1O	–	–	–	–
COc1cc(/C=N/NC(=O)Cc2csc(C)n2)ccc1OCC(C)C	–	–	–	–
O=C(Cn1c(=O)[nH]c2ccccc2c1=O)Nc1cccnc1	–	–	–	–
NS(=O)(=O)c1ccc(CNC(=O)C2CCCN2C(=O)c2cccs2)cc1 (stereo not drawn)	–	–	–	–
COc1ccccc1CNC(=O)C1CCN(C(=O)N(C)C)CC1	–	–	–	35
COC(=O)c1sccc1NC(=O)c1ccccc1	–	–	–	–
COC(=O)c1ccc(OCCOCCOc2cccc3ccc(C)nc23)cc1	–	–	–	–
Cc1ccc(N=C2NC(=O)/C(=C\c3ccsc3)S2)c(C)c1	–	26	–	–
CC1(C)CCC/C(=C\c2ccccc2)C1=O	–	20	–	–
CC1CCN(CC(=O)Nc2ccccc2C(=O)c2ccccc2)CC1	–	–	–	–
CCOc1ccc(OCCOCCOc2ccccc2Cl)cc1	–	–	–	–
COc1ccc(C2CC(=O)Oc3cc(OC)ccc32)cc1 (stereo not drawn)	–	–	–	–
O=C(Nc1nc(-c2ccccc2)cs1)c1cccs1	–	–	–	63
Cc1cc(C)c(S(=O)(=O)c2c(C)cccc2C)c(OCC(C)C)n1	–	–	–	–
COc1ccc(CNc2nc(SC)n[nH]2)cc1OC	–	–	–	–
O=C(CN1CCSCC1)c1c[nH]c2ccccc12	–	–	–	–
Cc1ccc(C(=O)Nc2nc(=O)[nH]s2)cc1	–	17.2!	–	–
O=C(c1cc(-c2ccc(Cl)cc2)on1)N1CCc2ccccc2C1	–	–	–	–
COc1ccc(OC)c(NC(=O)CCNS(=O)(=O)c2cccc3nonc23)c1	–	28	–	–
Cc1nn(C(=O)Cn2ccc([N+](=O)[O-])n2)c(C)c1Cl	–	–	–	–
O=C(COc1ccccc1O)N1CCN(C(=O)c2ccco2)CC1	–	32	–	–
Nc1ccc2c(c1)sc1ccccc12	–	–	–	54
COc1ccc(/C=N\NS(=O)(=O)c2ccc(Cl)cc2)cc1COc1ccccc1[N+](=O)[O-]	–	24.4	–	–
CCC(CC)C(=O)Oc1c(Sc2ccccc2[N+](=O)[O-])c(C)nn1C(C)(C)C	–	–	–	–
CCC(=O)Nc1cccc(C(=O)/C=C/c2cccs2)c1	–	27.3	–	–
SMILES	MT1-MMP act inh	CendR NRP1 mod	iPSC survival up	SKN-1 inh
Cc1ccc2oc(C(=O)N3CCCCCC3)c(C)c2c1	–	26	–	–
CC(NC(=S)NCCCN1CCOCC1)C12CC3CC(CC(C3)C1)C2 (stereo not drawn)	–	26.7	–	–
Cc1ccccc1NC(=O)Cc1nc(COC(=O)c2cccc([N+](=O)[O-])c2)cs1	–	–	–	–
CC1CCN(C(C)C(=O)Nc2ccccc2-c2ccccc2)CC1 (stereo not drawn)	–	–	–	44
C/C(=N\NC(=O)CSc1nc2ccccc2s1)c1ccco1	–	–	–	–
Cc1ccc(NC(=O)Cn2nc(-c3ccco3)ccc2=O)cc1Cl	–	–	–	–
COc1cc(NC(=O)c2ccc(-c3cn[nH]c3)c3ccoc23)cc(OC)c1OC	–	–	–	–
Cc1cc(NC(=O)C(C)Oc2ccccc2)no1 (stereo not drawn)	–	–	–	–
COc1ccc(Cc2[nH]n3c(=O)cc(C(C)C)nc3c2-c2ccccc2)cc1	–	18.1	–	–
Cc1c(-c2csc(N)n2)c2ccccc2n1C	–	–	–	36.7
CC12CCC(C(=O)N(CC(O)CN3CCCCC3)C1=O)C2(C)C (stereo not drawn)	–	–	–	–
COc1ccc(C2(C)NC(=O)N(CC(=O)N3CCc4ccccc43)C2=O)cc1OC (stereo not drawn)	–	–	–	–
